This is a sample that favours compounds with a hit; in the whole collection about 2.2% have one here.
miR-122 sensor: miR-122 Renilla sensor signal increase in Huh7, primary screen, miR-122 inhibitor project, cell-based, single point, plate reader. Huh7 miR-122 Renilla luciferase sensor, 48 h; neutral wells = 0, positive control = 100. activation (reporter increase), % at 12.5 µM. 0.3% of 340,000 active;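 active = mean replicate activation score at least 90 and every replicate individually at or above 90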;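 note: higher luciferase means less miR-122 activity so hits act as miR-122 inhibitors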
Jurkat NFkB inh: inhibitors of induced NF-kB luciferase reporter, primary screen, TCR NF-kB activation inhibitor project, cell-based, luminescence, uHTS; Jurkat, PMA/ionomycin-induced NF-kB luciferase reporter; inhibition, % at 4 µM; 0.53% of 330,000 active; in the data active = inhibition above about 50%
697 NFkB inh: inhibitors of PMA/ionomycin-induced NF-kB reporter, 697 cells, primary screen, B-cell NF-kB inhibitor project, cell-based, luminescence, uHTS. inhibition, % at 4 µM. 0.33% of 330,000 active. 697 B-cell NF-kB luciferase reporter, 16 h. AID 435022, 2010; in the data active = inhibition above about 35%
NR2E3 ag-1: NR2E3 agonists in two-hybrid cells, primary screen, cell-based, luminescence, CHO-S, Gal4-NCOR/VP16-NR2E3; inhibition of corepressor binding, % at 3.98 µM; luciferase; 0.35% of 360,000 active; AID 602229, 2012;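 active = inhibition above the mean of all tested compounds plus 3 SD, cut at about 70% in these data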;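 note: 0% = DMSO with NR2E3 transfected cells and 100% = cells lacking NR2E3 construct; higher means lower luciferase signal from less NR2E3 corepressor binding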
Target sequence (Q9Y5X4 whole entry, looked up, the tested form may be a part): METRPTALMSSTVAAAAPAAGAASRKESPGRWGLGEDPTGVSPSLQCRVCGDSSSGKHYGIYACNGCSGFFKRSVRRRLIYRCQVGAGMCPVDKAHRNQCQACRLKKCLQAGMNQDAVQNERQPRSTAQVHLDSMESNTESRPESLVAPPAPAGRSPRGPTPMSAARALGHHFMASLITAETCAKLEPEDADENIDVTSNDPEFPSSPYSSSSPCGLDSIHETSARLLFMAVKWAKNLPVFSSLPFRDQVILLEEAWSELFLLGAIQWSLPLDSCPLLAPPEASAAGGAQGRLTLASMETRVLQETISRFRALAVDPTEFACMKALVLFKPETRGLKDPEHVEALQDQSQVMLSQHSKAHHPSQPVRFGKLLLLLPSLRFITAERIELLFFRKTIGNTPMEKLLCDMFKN
FGF22 binding-1: binders of human FGF22 protein, primary screen, FGF22 synaptogenesis inhibitor project, biophysical, thermal shift, single point; recombinant FGF22 thermal shift, SYPRO orange fluorescence; percent of sucrose octasulfate shift, DMSO zero; activity (Tm shift, normalised), % at 9.99 µM; 1.5% of 340,000 active;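 active = mean Tm shift, scaled 0 neutral to 100 positive control, at about 1.3% or above, every replicate too, limit read from the data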
Target sequence (Q9HCT0 whole entry, looked up): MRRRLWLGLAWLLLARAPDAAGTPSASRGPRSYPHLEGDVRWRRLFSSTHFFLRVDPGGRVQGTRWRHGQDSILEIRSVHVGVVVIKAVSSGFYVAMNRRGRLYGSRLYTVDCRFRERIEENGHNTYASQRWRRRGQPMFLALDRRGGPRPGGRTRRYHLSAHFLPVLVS
NR2E3 ag-2: inhibitors of NR2E3-RetCOR corepressor binding, primary screen, NR2E3 agonist project, biochemical, TR-FRET, GST-NR2E3, biotin-RetCOR. 1536-well. Photoreceptor-specific nuclear receptor (Homo sapiens), Q9Y5X4. inhibition of corepressor binding, % at 4.78 µM. 0.12% of 320,000 active. AID 2300, 2010;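 active = percent inhibition above the cutoff of mean plus 3 SD of all tested compounds, set per screening campaign, cut at about 20% in these data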;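 note: 0% = DMSO wells and 100% = biotin wells as full block of FRET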
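Test system: GST-NR2E3 and biotin-RetCOR proteins | Quantity: 1.35 nM GST-tagged NR2E3 final | Medium: Tris pH 7.5 | Also added: 7 nM biotin-RetCOR | Dosing: Compound at 4.8 µM, single dose | Timing: 5 h at 4 °C | Detection: Time-resolved FRET | Read-out basis: Percent inhibition | Benchmarks: Biotin wells as high control, 0.6% DMSO wells as low control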
FGF22 binding-2: binders of human FGF22 protein, dose response, FGF22 synaptogenesis inhibitor project, biophysical, thermal shift, cherry-pick retest; shares compounds with FGF22 binding-1; recombinant FGF22 thermal shift, SYPRO orange fluorescence; thermal shift activity, °C (ΔTm) at 38 µM; 2% of 1,000 active;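 active = fitted rise in melting shift crosses a set limit at or below the top valid dose tested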
SYPRO no-protein: compound-only thermal shift signal without protein, dose response, artefact control for FGF22 binder project, biochemical, cherry-picked samples, RT-PCR instrument; shares compounds with FGF22 binding-1; compound-only SYPRO orange thermal shift counter-screen, no protein; AC50, µM (doses to about 38 µM); 2% of 1,000 active; AID 743019, 2013;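 active = rising signal whose fitted curve reaches the 0.54 level within the top valid dose, showing a melting point, actives reach about 13 µM in these data; inactive = the rest, including activity in the opposite direction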; note: value is where the raw curve crosses a fixed level and not half-maximal
Active calls of the source: *; i = inactive; nt = no result given; [ ] = another dose, or the depositor's remark.

SMILES	miR-122 sensor	Jurkat NFkB inh	697 NFkB inh	NR2E3 ag-1	FGF22 binding-1	NR2E3 ag-2	FGF22 binding-2	SYPRO no-protein
COc1ccc(S(=O)(=O)N(C)C[C@@H]2Oc3c(NC(=O)NC(C)C)cccc3C(=O)N([C@H](C)CO)C[C@@H]2C)cc1	-2.8[16.7 µM]	nt	nt	nt	-0.1	nt	nt	nt
COc1cccc(NC(=O)N(C)C[C@@H]2Oc3cc(-c4ccccc4F)ccc3S(=O)(=O)N([C@@H](C)CO)C[C@H]2C)c1	-4.2[16.7 µM]	nt	nt	nt	1.7*	nt	0.076[42 µM]	i
C[C@H](CO)N1C[C@H](C)[C@@H](CN(C)S(=O)(=O)c2ccccc2)Oc2ccc(NS(=O)(=O)c3ccccc3)cc2CC1=O	0.5[16.7 µM]	nt	nt	nt	-0.3	nt	nt	nt
COc1ccc(NC(=O)N(C)C[C@@H]2Oc3ccc(NS(C)(=O)=O)cc3CC(=O)N([C@@H](C)CO)C[C@H]2C)cc1	-4.2[16.7 µM]	nt	nt	nt	15.8*	nt	0.141[42 µM]	i
O=[N+]([O-])c1ccc(Nc2cccc(F)c2)nc1	15.8	-8.6	-3.5	-13.5	3.5*	3.7	0.143	i
CCCNC(=O)N1C[C@@H]2[C@H](c3ccccc31)[C@H](CO)N2Cc1ccc(F)cc1	0.0[16.7 µM]	nt	nt	nt	1.3*	nt	0.051	i
COc1cccc(NC(=O)N(C)C[C@H]2Oc3cc(-c4ccccc4F)ccc3S(=O)(=O)N([C@H](C)CO)C[C@@H]2C)c1	18.0[16.7 µM]	nt	nt	nt	1.4*	nt	-0.052[42 µM]	i
Cc1cc(C)cc(NC(=O)CN2C(=O)NC(Cc3c[nH]c4ccccc34)C2=O)c1 (centres undefined)	nt	19.9	-2.0	2.5	1.6*	nt	nt	i
C[C@H]1CN([C@@H](C)CO)S(=O)(=O)c2ccc(-c3ccccc3)cc2O[C@H]1CN(C)S(=O)(=O)c1ccccc1F	-1.2[16.7 µM]	nt	nt	nt	0.0	nt	nt	nt
c1ccc(NCc2ccccn2)cc1	nt	-2.8	0.9	-25.4	1.4*	0.6	0.227	i
CN(C)C(=O)c1cccc(-c2ccccc2[C@H]2[C@@H](CO)N(C(=O)C3CCCCC3)[C@H]2C#N)c1	nt	nt	nt	nt	-0.4	nt	nt	nt
CC1=NN(c2ccc(C)cc2)C(=O)/C1=C\C=C\c1ccccc1	nt	-1.0	-61.0	-1.0	0.3	2.3	nt	nt
CC(=O)C1=C(O)C(=O)N(c2ccc(S(=O)(=O)Nc3nccs3)cc2)C1c1ccc(F)cc1 (centres undefined)	nt	-1.1	10.2	-0.8	1.7*	1.4	-0.031	i
C[C@H](CO)N1C[C@H](C)[C@H](CN(C)Cc2ccc3c(c2)OCO3)Oc2c(NC(=O)C3CCCCC3)cccc2C1=O	49.0[16.7 µM]	nt	nt	nt	0.0	nt	nt	nt
COc1ccc(N(C(=O)c2snc(C(N)=O)c2N)C(C(=O)NC2CCCC2)c2cccs2)cc1OC (centres undefined)	-11.0	-2.8	13.5	-7.8	0.2	1.0	nt	nt
CC1NC(=O)NC1CCCCC(=O)O (centres undefined)	-3.8	-3.3	-10.9	-26.6	nt	0.2	nt	nt
C[C@H](CO)N1C[C@H](C)[C@@H](CN(C)C)Oc2cc(-c3cccnc3)ccc2S1(=O)=O	10.4[16.7 µM]	nt	nt	nt	-0.1	nt	nt	nt
C[C@@H]1CN([C@@H](C)CO)C(=O)c2cc(NC(=O)CCCN(C)C)ccc2O[C@H]1CN(C)Cc1ccc(C(=O)O)cc1	-0.5[16.7 µM]	nt	nt	nt	-0.1	nt	nt	nt
COc1ccc2c3c([nH]c2c1)[C@H](CO)N(C(=O)C1CC1)CC31CN(S(C)(=O)=O)C1	nt	nt	nt	nt	0.0	nt	nt	nt
CC1(C(=O)O)CCN1C(=O)c1ccccc1F (centres undefined)	2.5	nt	nt	-16.8	21.8*	nt	0.123	i
Cc1c2c(n3c(nc4ccccc43)c1C#N)N(CCN(C)C)CC2	nt	-2.9	17.6	-20.6	1.4*	-0.5	0.03	i
CC(=O)c1cccc(NC(=O)NC2CCCCCCC2)c1	61.6	-24.4	-29.3	-38.3	0.0	2.8	nt	nt
C/C=C/c1ccc([C@H]2[C@@H](CO)N(CC3CCOCC3)C23CN(C(=O)COC)C3)cc1	nt	nt	nt	nt	1.7*	nt	0.184[42 µM]	i
C[C@H](CO)N1C[C@H](C)[C@@H](CN(C)Cc2ccc(C(=O)O)cc2)Oc2cc(/C=C/c3ccccc3)ccc2S1(=O)=O	3.4[16.7 µM]	nt	nt	nt	23.1*	nt	0.099[42 µM]	i
COc1ccc(C(CNc2ncnc3sccc23)N(C)C)cc1OC (centres undefined)	nt	2.4	-16.2	-24.6	0.3	-0.8	nt	nt
SMILES	miR-122 sensor	Jurkat NFkB inh	697 NFkB inh	NR2E3 ag-1	FGF22 binding-1	NR2E3 ag-2	FGF22 binding-2	SYPRO no-protein
CCC(=O)N1[C@@H](CO)[C@@H]2c3ccccc3N(S(=O)(=O)c3ccc(F)cc3)C[C@@H]21	-11.5[16.7 µM]	nt	nt	nt	1.4*	nt	0.207	i
CC(C)NC(=O)N1C[C@@H]2[C@H](c3ccccc31)[C@@H](CO)N2Cc1ccccn1	-21.4[16.7 µM]	nt	nt	nt	14.9*	nt	-0.052[42 µM]	i
Cc1nc2ccc(NC(=O)c3cc([N+](=O)[O-])cc([N+](=O)[O-])c3Cl)cc2s1	8.0	nt	nt	-102.8	2.1*	3.1	0.234	i
C[C@H]1CN([C@@H](C)CO)C(=O)c2ccccc2-c2ccccc2CO[C@@H]1CN(C)C(=O)Nc1cccc(F)c1	nt	nt	nt	nt	-0.1	nt	nt	nt
O=C(O)c1ccc(Cl)c(S(=O)(=O)Nc2ccc(S(=O)(=O)N3CCCC3)cc2)c1	-10.2	3.2	8.9	-3.9	1.4*	nt	-0.133	i
C[C@H](CO)N1C[C@H](C)[C@H](CN(C)C(=O)Nc2ccccc2)OCCCC[C@H](C)Oc2ccc(NS(=O)(=O)c3ccc(F)cc3)cc2C1=O	1.3[16.7 µM]	nt	nt	nt	-0.1	nt	nt	nt
